Source: publication PMC6060173 (The Lancet. Infectious Diseases, 2018)
Where two headings read alike, the source gives them in different places.

Tests used:
[1] = test system: P falciparum and P vivax field isolates; conditions: ex-vivo; cited from earlier work
[2] = test system: Plasmodium falciparum; test: Phase 2a single-dose efficacy: PCR-adjusted ACPR, thick blood smear microscopy; type: in vivo; conditions: P falciparum
Procedure, shortened: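 P falciparum patients (1000–35 000 asexual parasites per μL) received one oral dose of 400 or 250 mg. Treatment failure was read by thick blood smear microscopy; the first cohort initially used quantitative PCR. PCR adjustment distinguished recrudescence from new infection. ACPR was scored at days 14 and 28. ITT included all dosed patients; per-protocol excluded those who vomited, took other medication, had protocol violations or lacked data.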

[3] = test system: Plasmodium vivax; test: Phase 2a single-dose efficacy: crude cure, thick blood smear microscopy; type: in vivo
Procedure, shortened: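 P vivax patients (1000–35 000 asexual parasites per μL) received one oral dose of 400, 600 or 800 mg. Crude cure meant clearance of asexual parasites within 7 days with no later recurrence, read by thick smear microscopy without PCR adjustment. It was scored at day 14, and cure at day 28. Rescue treatment was given if parasites remained at day 7. Analysis used ITT and per-protocol populations.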

[4] = test system: Plasmodium falciparum; test: Asexual parasite clearance parameters; type: in vivo; conditions: P falciparum
Procedure, shortened: (§1)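 Parasitaemia was counted by microscopy before one oral dose of the test compound and every 4 h over days 0–3. If two consecutive negative readings were not reached, the stay was extended to 7 days with counts every 6 h until clearance. Clearance kinetics, including lag time before parasite decline, followed WWARN statistical procedures. Kaplan-Meier analyses used a modified ITT population.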

[5] = test system: Plasmodium vivax; test: Asexual parasite clearance parameters; type: in vivo; conditions: P vivax
Procedure, shortened: as §1

[6] = Pharmacokinetics in malaria patients; type: in vivo, human
Procedure, shortened: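 A further sample was taken on day 5 or 7, depending on day-3 parasitaemia. Later samples were taken on days 10–11, 14, 17–18, 21, 24–25, 28 and 35. Parameters were AUC0-t, AUC0-168, AUC0-inf, Cmax, tmax, t1/2, C168h and λinf.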

[7] = Adverse events in malaria patients; type: in vivo, human
Procedure, shortened: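 Patients received one oral dose of the test compound in suspension: 400 or 250 mg for P falciparum, and 400, 600 or 800 mg for P vivax. They were kept in clinic with checks every 4 h over days 0–3. Safety follow-up lasted 35 days. Safety was analysed in all patients who received at least one dose.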

[8] = 12-lead and Holter ECG safety analysis in malaria patients; type: in vivo, human
Procedure, shortened: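 Adults with uncomplicated malaria (18–70 years, 45–90 kg) received one oral dose of the test compound in suspension, ideally fasted. QT interval was corrected by Fridericia (QTcF) and compared with baseline. PR and QRS intervals were also recorded during the study.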

[9] = test system: Plasmodium vivax; test: Gametocytaemia by microscopy; type: in vivo; conditions: cohort 2b, P vivax, 600 mg
Procedure, shortened: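 Patients with P vivax malaria received one oral dose of the test compound: 400 mg in cohort 1b or 600 mg in cohort 2b. Gametocytaemia was assessed by microscopy throughout the 28-day follow-up. The measure was conversion from microscopy-negative at the start of treatment to gametocyte-positive.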

[10] = test system: P. falciparum; test: MIC/MPC estimate from nadir of parasitaemia in recrudescing patients; type: in vivo, Plasmodium falciparum; conditions: 400 mg
[11] = test system: P. falciparum Dd2 B2 clone; conditions: dhodh Gly181Cys mutation; cited from earlier work
[12] = test system: P falciparum; conditions: for a 60 kg patient; cited from earlier work
[13] = test system: P falciparum; conditions: single dose of 400 mg administered 1 day before parasite challenge; cited from earlier work
[14] = target: PvDHODH enzyme; conditions: truncated recombinant enzymes; cited from earlier work
[15] = test system: Plasmodium falciparum DHODH; conditions: cited from earlier work
[16] = cited from earlier work
[17] = cohort 1a (n=13), P falciparum, 400 mg
[18] = cohort 1b (n=5), P vivax, 400 mg
[19] = cohort 2a (n=11), P falciparum, 250 mg
[20] = cohort 2b (n=9), P vivax, 600 mg
[21] = cohort 3b (n=7), P vivax, 800 mg

Question: With `Cc1cc(Nc2ccc(C(F)(F)F)nc2)n2nc(C(C)(F)F)nc2n1` [DSM421, reference compound] as the compound, how does the “efficacy for P falciparum compared with P vivax” value [1] read?
Answer: equal efficacy

Question: Which “patients achieving ACPR at day 28” value ([2]; 250 mg, ITT) does the source give for `Cc1cc(Nc2ccc(S(F)(F)(F)(F)F)cc2)n2nc(C(C)(F)F)nc2n1` [DSM265] here?
Answer: 55%

Question: And the “patients achieving PCR-adjusted ACPR at day 14” value ([2]; 250 mg, ITT)?
Answer: 73%

Question: And the “patients achieving ACPR at day 28” value ([2]; 250 mg, per-protocol)?
Answer: 60%

Question: What about the “patients achieving PCR-adjusted ACPR at day 14” value ([2]; 250 mg, per-protocol) of the same compound?
Answer: 80%

Question: And the “patients achieving PCR-adjusted ACPR at day 14” value ([2]; 400 mg single oral dose, per-protocol)?
Answer: 100%

Question: What about the “patients achieving ACPR at day 28” value ([2]; 400 mg, ITT) of the same compound?
Answer: 69%

Question: And the “patients achieving PCR-adjusted ACPR at day 14” value ([2]; 400 mg, ITT)?
Answer: 85%

Question: What about the “patients achieving ACPR at day 28” value ([2]; 400 mg, per-protocol) of the same compound?
Answer: 89%

Question: And the “patients achieving crude cure at day 14” value ([3]; P vivax, 400 mg, ITT (five patients))?
Answer: none

Question: And the “patients achieving crude cure at day 14” value ([3]; P vivax, 400 mg, per-protocol (four patients))?
Answer: none

Question: And the “patients achieving crude cure at day 14” value ([3]; P vivax, 600 mg, ITT)?
Answer: 33%

Question: What about the “patients achieving crude cure at day 14” value ([3]; P vivax, 600 mg, per-protocol) of the same compound?
Answer: 50%

Question: What about the “patients achieving crude cure at day 14” value ([3]; P vivax, 800 mg, ITT) of the same compound?
Answer: 14%

Question: What about the “patients achieving crude cure at day 14” value ([3]; P vivax, 800 mg, per-protocol) of the same compound?
Answer: 25%

Question: And the “patients achieving a cure at day 28” value ([3]; P vivax, all doses)?
Answer: No patients

Question: What about the P vivax clearance ([3]; within the first 100 h, doses of 600 mg and 800 mg) of the same compound?
Answer: 99–100%

Question: What about the Profiles with lag ([4]; cohort 1a, 400 mg, 8 profiles analysed) of the same compound?
Answer: 4

Question: What about the Profiles with lag ([4]; cohort 2a, 250 mg, 7 profiles analysed) of the same compound?
Answer: 5

Question: And the Profiles with lag ([5]; cohort 1b, 400 mg, 4 profiles analysed)?
Answer: 3

Question: And the Profiles with lag ([5]; cohort 2b, 600 mg, 9 profiles analysed)?
Answer: 3

Question: And the Profiles with lag ([5]; cohort 3b, 800 mg, 6 profiles analysed)?
Answer: 1

Question: And the “dose proportionality based on Cmax and AUC0-∞” value ([6]; P falciparum patients, 250 mg or 400 mg)?
Answer: dose proportional

Question: And the “dose proportionality of exposure” value ([6]; P vivax patients, 400 mg to 800 mg)?
Answer: slightly subproportional

Question: What about the Tmax ([6]; human, plasma, oral, tmax, seen for the other patients) of the same compound?
Answer: 6 to 8 h

Question: And the patients with headache ([7]; all 45 patients)?
Answer: 40%

Question: What about the patients with pyrexia ([7]; all 45 patients) of the same compound?
Answer: 44%

Question: And the “abnormal haematology laboratory results considered clinically significant” value ([7]; all patients)?
Answer: No patients

Question: What about the “treatment-related serious adverse events or adverse events leading to study discontinuation” value ([7]; all patients) of the same compound?
Answer: no patients

Question: What about the “Adverse event of special interest” value [7, 17] of the same compound?
Answer: 2 (15%) number of patients (%)

Question: And the Any adverse event [7, 17]?
Answer: 10 (77%) number of patients (%)

Question: What about the Serious adverse event [7, 17] of the same compound?
Answer: 0 number of patients (%)

Question: What about the Severe adverse event [7, 17] of the same compound?
Answer: 0 number of patients (%)

Question: What about the Treatment-related adverse event [7, 17] of the same compound?
Answer: 3 (23%) number of patients (%)

Question: What about the “Adverse event of special interest” value [7, 18] of the same compound?
Answer: 0 number of patients (%)

Question: What about the Any adverse event [7, 18] of the same compound?
Answer: 4 (80%) number of patients (%)

Question: And the Serious adverse event [7, 18]?
Answer: 0 number of patients (%)

Question: And the Severe adverse event [7, 18]?
Answer: 1 (20%) number of patients (%)

Question: And the Treatment-related adverse event [7, 18]?
Answer: 1 (20%) number of patients (%)

Question: What about the “Adverse event of special interest” value [7, 19] of the same compound?
Answer: 3 (27%) number of patients (%)

Question: What about the Any adverse event [7, 19] of the same compound?
Answer: 7 (64%) number of patients (%)

Question: And the Serious adverse event [7, 19]?
Answer: 1 (9%) number of patients (%)

Question: And the Severe adverse event [7, 19]?
Answer: 2 (18%) number of patients (%)

Question: What about the Treatment-related adverse event [7, 19] of the same compound?
Answer: 2 (18%) number of patients (%)

Question: What about the “Adverse event of special interest” value [7, 20] of the same compound?
Answer: 1 (11%) number of patients (%)

Question: What about the Any adverse event [7, 20] of the same compound?
Answer: 7 (78%) number of patients (%)

Question: What about the Serious adverse event [7, 20] of the same compound?
Answer: 0 number of patients (%)

Question: And the Severe adverse event [7, 20]?
Answer: 0 number of patients (%)

Question: What about the Treatment-related adverse event [7, 20] of the same compound?
Answer: 0 number of patients (%)

Question: What about the “Adverse event of special interest” value [7, 21] of the same compound?
Answer: 0 number of patients (%)

Question: What about the Any adverse event [7, 21] of the same compound?
Answer: 6 (86%) number of patients (%)

Question: And the Serious adverse event [7, 21]?
Answer: 0 number of patients (%)

Question: What about the Severe adverse event [7, 21] of the same compound?
Answer: 0 number of patients (%)

Question: And the Treatment-related adverse event [7, 21]?
Answer: 0 number of patients (%)

Question: And the tolerability ([7]; single oral dose 250-800 mg, all patients)?
Answer: well tolerated

Question: What about the “values for QTcF recorded” value ([8]; in a few patients) of the same compound?
Answer: 450 to 500 ms

Question: And the “QTcF changes from baseline” value ([8]; more patients with P falciparum than P vivax)?
Answer: 30 to 60 ms

Question: What about the “patients negative for gametocytaemia at baseline who became positive” value [9] of the same compound?
Answer: 13%

Question: What about the “estimated duration of exposure greater than the minimum parasiticidal concentration” value [10] of the same compound?
Answer: around 10 days

Question: And the reduction in potency [11]?
Answer: 26 times

Question: And the “predicted efficacious single curative dose” value [12]?
Answer: 340 mg

Question: What about the protection from infection [13] of the same compound?
Answer: complete protection

Question: And the “IC50 for the PvDHODH enzyme relative to PfDHODH” value [14]?
Answer: two times higher

Question: What about the “in-vitro selectivity for Plasmodium falciparum DHODH over its human ortholog” value [15] of the same compound?
Answer: very high

Question: And the “efficacy for P falciparum compared with P vivax” value [1]?
Answer: five-times better

Question: What about the “duration of effectiveness (pharmacokinetic profile)” value ([16]; after a single oral dose in the range of 200–400 mg) of the same compound?
Answer: more than 8 days

Question: What about the tolerability ([16]; healthy participants, single doses of ≤1200 mg) of the same compound?
Answer: generally well tolerated
